# Experimental data collected from several papers.
# Each line is one published result; the experiments were not run side by side.
# MAP2K6: Dual specificity mitogen-activated protein kinase kinase 6 (MAP2K6, Homo sapiens, UniProt P52564)
SMILES,target,read-out,mode,method,concentration,endpoint,result
Cn1cncc1[C@](O)(COc1ccc(C#N)cc1-c1ccc(OC(F)(F)F)cc1)c1ccc(C#N)cc1,MAP2K6,cell-free assay,,competition with immobilised ligand,1 µM,remaining binding,76%
Cn1cc(-c2cccc(N3CCc4c(sc5c4CC(C)(C)C5)C3=O)c2CO)cc(Nc2ccncn2)c1=O,"Dual specificity mitogen-activated protein kinase kinase 6 (MAP2K6, Homo sapiens, UniProt P52564, S207E/T211E)",enzyme activity,inhibitor,,1 µM,inhibition,-4%
Cc1nn(C)cc1-c1nc2c(N3CCN(Cc4ccc(Cl)cc4)CC3)c(Cl)cnc2[nH]1,MAP2K6,binding,,competition with immobilised ligand,1 µM,remaining binding,73%
N#CC1(c2ccccn2)CCN(Cc2cc(C(=O)O)c(=O)n3ccccc23)CC1,MAP2K6,cell-free assay,,competition with immobilised ligand,1 µM,remaining binding,99%
COc1ncccc1-c1cnn2ccc(N3CCN(C(=O)OC(C)C)CC3)nc12,MAP2K6,binding,,competition with immobilised ligand,1 µM,remaining binding,56%
CC(C)(C)c1cc(C=C(C#N)C#N)cc(Br)c1O,MAP2K6,enzyme activity,inhibitor,,0.5 µM,remaining activity,107%
Nc1ncc(-c2nc(N3CCOCC3)nc(N3CCOCC3)n2)c(C(F)F)n1,MAP2K6,binding,,competition with immobilised ligand,10 µM,remaining binding,92%
Cn1cc(-c2cc(F)cc(N3CCn4c(cc5c4CCCC5)C3=O)c2CO)cc(Nc2ccc(N3CCN(C4COC4)CC3)cn2)c1=O,MAP2K6,enzyme activity,inhibitor,,0.1 µM,inhibition,4%
O=c1[nH]c2ccccc2n1C1CCN(Cc2ccc(-c3[nH]c4cc5ncnc5cc4nc3-c3ccccc3)cc2)CC1,MAP2K6,cell-free assay,,,0.5 µM,remaining signal,101%
